Reference: ChEMBL document CHEMBL1649384, “Synthesis and antiproliferative activity of novel symmetrical alkylthio- and alkylseleno-imidocarbamates” (Eur J Med Chem, 2011)

Assays:
[1] = Cytotoxicity against human MCF10A cells after 72 hrs by MTT assay; type: cell-based, MCF-10A; details: for GI50 at 72 h: MCF10A cells; for LC50 / TGI: mcf-10a, 72 h
Outline: (§1)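 Cells seeded per well: Hep-G2 1×10⁴, HT-29 4×10³, K-562 4×10³, MCF-7 1.2×10⁴, MCF-10A 7×10³, PC-3 2×10³. MCF-10A were grown in supplemented MEBM at 37 °C, 5% CO₂. Five concentrations were tested between 0.01 and 100, with 72 h exposure. Formazan was read by A590. GI₅₀ was taken relative to untreated controls, from at least three independent experiments.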

HepG2 = assay: Cytotoxicity against human HepG2 cells after 72 hrs by MTT assay; type: functional; details: HepG2, 72 h; for CC50: read-out: LC50 (the source's name); outline: as §1
K562 = assay: Cytotoxicity against human K562 cells after 72 hrs by MTT assay; type: functional; details: K562, 72 h; for CC50: read-out: LC50 (the source's name); outline: as §1
MCF7 = assay: Cytotoxicity against human MCF7 cells after 72 hrs by MTT assay; type: functional; details: MCF7, 72 h; outline: as §1
HT-29 = assay: Cytotoxicity against human HT-29 cells after 72 hrs by MTT assay; type: functional; details: HT-29, 72 h; for CC50: read-out: LC50 (the source's name); outline: as §1
PC-3 = assay: Cytotoxicity against human PC3 cells after 72 hrs by MTT assay; type: functional; details: PC-3, 72 h; for CC50: read-out: LC50 (the source's name); outline: as §1

Row | Compound | GI50 at 72 h [1] [µM] | LC50 [1] [µM] | TGI [1] [µM] | GI50 (HepG2) [µM] | TGI (HepG2) [µM] | CC50 (HepG2) [µM] | GI50 (K562) [µM] | TGI (K562) [µM] | CC50 (K562) [µM] | GI50 (MCF7) [µM] | LC50 (MCF7) [µM] | TGI (MCF7) [µM] | GI50 (HT-29) [µM] | TGI (HT-29) [µM] | CC50 (HT-29) [µM] | GI50 (PC-3) [µM] | TGI (PC-3) [µM] | CC50 (PC-3) [µM]
1 | CS/C(=N\C(=O)c1c2ccccc2nc2ccccc12)NC(=O)c1c2ccccc2nc2ccccc12 | 1 | > 100 | > 100 | 90.2 | > 100 | > 100 | 45 | 76 | > 100 | 27.7 | > 100 | > 100 | 69.2 | > 100 | > 100 | 51.1 | 87.3 | > 100
2 | C[Se]/C(=N\C(=O)c1cc2ccccc2s1)NC(=O)c1cc2ccccc2s1 | 0.49 | 73.21 | 34.65 | 9.59 | 41 | 73.3 | 32.4 | 61 | 89.5 | 5.07 | 80.6 | 32.7 | 5.62 | > 100 | > 100 | 37.2 | 65.6 | 94
3 | C[Se]/C(=N\C(=O)c1ccc2c(c1)OCO2)NC(=O)c1ccc2c(c1)OCO2 | 5.58 | > 100 | 45.97 | 5.84 | 23.6 | 73.1 | 9.23 | 46.3 | 85.2 | 0.99 | > 100 | 52.8 | 0.53 | > 100 | > 100 | 4.24 | 36.8 | > 100
4 | C[Se]/C(=N\C(=O)c1c2ccccc2nc2ccccc12)NC(=O)c1c2ccccc2nc2ccccc12 | 18.2 | 88.31 | 53.28 | 22.3 | 52.4 | 82.5 | 27.2 | 61 | 94.8 | 73.9 | > 100 | > 100 | 7.63 | > 100 | > 100 | 41.3 | 80.1 | > 100
5 | O=C(/N=C(/NC(=O)c1ccco1)[Se]Cc1ccccc1)c1ccco1 | 8.8 | > 100 | 57.98 | 7.65 | 39.5 | 76.5 | 9.53 | 44.2 | 80.6 | 8.8 | > 100 | 58 | 7.19 | 89.1 | 89.1 | 30.5 | 57.6 | 84.8
6 | O=C(/N=C(/NC(=O)c1cccs1)[Se]Cc1ccccc1)c1cccs1 | 72.5 | > 100 | > 100 | 34.7 | 58.1 | 81.5 | 29.5 | 58.5 | 87.4 | 72.5 | > 100 | > 100 | 55.1 | > 100 | > 100 | 49.9 | > 100 | > 100
7 | O=C(/N=C(/NC(=O)c1sccc1Cl)[Se]Cc1ccccc1)c1sccc1Cl | 3.68 | > 100 | 28.33 | 4.42 | 45.5 | > 100 | 7.63 | 95.8 | > 100 | 3.68 | > 100 | 28.3 | 6.51 | > 100 | > 100 | 52.7 | > 100 | > 100
8 | O=C(/N=C(/NC(=O)c1csc([N+](=O)[O-])c1)[Se]Cc1ccccc1)c1csc([N+](=O)[O-])c1 | 24.4 | 83.76 | 54.1 | 34.1 | 62.8 | 91.6 | 23.5 | 55.8 | 88.2 | 24.4 | 83.8 | 54.1 | 9.25 | > 100 | > 100 | 35.9 | 69.2 | > 100
9 | O=C(/N=C(/NC(=O)c1ccno1)[Se]Cc1ccccc1)c1ccno1 | 7.8 | > 100 | > 100 | 9.12 | 58.9 | > 100 | 20 | 57.3 | 94.7 | 7.8 | > 100 | > 100 | 6.82 | > 100 | > 100 | 53.1 | > 100 | > 100
10 | O=C(/N=C(/NC(=O)c1cc2ccccc2s1)[Se]Cc1ccccc1)c1cc2ccccc2s1 | 37.9 | 87.9 | 62.92 | 21 | 49 | 77 | 14.9 | 42.8 | 70.6 | 37.9 | 87.9 | 62.9 | 6.51 | > 100 | > 100 | 30.5 | 58.4 | 86.3
11 | O=C(/N=C(/NC(=O)c1ccc2c(c1)OCO2)[Se]Cc1ccccc1)c1ccc2c(c1)OCO2 | 55.3 | > 100 | > 100 | > 100 | > 100 | > 100 | 97.8 | > 100 | > 100 | 55.3 | > 100 | > 100 | 57.3 | > 100 | > 100 | > 100 | > 100 | > 100
12 | O=C(/N=C(/NC(=O)c1cnc2ccccc2c1)[Se]Cc1ccccc1)c1cnc2ccccc2c1 | 23.6 | > 100 | > 100 | 8.54 | 48.9 | 90.3 | 29.3 | 72.6 | > 100 | 23.6 | > 100 | > 100 | 26.1 | > 100 | > 100 | 34.8 | > 100 | > 100
13 | O=C(/N=C(/NC(=O)c1cc(-c2ccccc2)nc2ccccc12)[Se]Cc1ccccc1)c1cc(-c2ccccc2)nc2ccccc12 | 8.46 | 97.04 | 45.56 | 25.8 | 52.4 | 78.9 | 9.06 | 47.4 | 88.9 | 8.46 | 97 | 45.6 | 6.07 | > 100 | > 100 | 39.3 | 97.1 | > 100
14 | O=C(/N=C(/NC(=O)c1c2ccccc2nc2ccccc12)[Se]Cc1ccccc1)c1c2ccccc2nc2ccccc12 | 53.7 | > 100 | 88.14 | 30.4 | 64.5 | 98.5 | 9.6 | 44.5 | 80.7 | 53.7 | > 100 | 88.1 | 26.9 | > 100 | > 100 | 42.3 | 77.4 | > 100
15 | COc1cccc2c1C(=O)c1c(O)c3c(c(O)c1C2=O)C[C@@](O)(C(=O)CO)C[C@@H]3O[C@H]1C[C@H](N)[C@H](O)[C@H](C)O1 [DOXORUBICIN] | – | – | – | – | – | – | 0.1 | 5.01 | 19.9 | 0.02 | – | 5.01 | 0.2 | 25.4 | 25.4 | 0.25 | 3.16 | 19.9
16 | COc1cc([C@@H]2c3cc4c(cc3[C@@H](O[C@@H]3O[C@@H]5CO[C@@H](C)O[C@H]5[C@H](O)[C@H]3O)[C@H]3COC(=O)[C@H]23)OCO4)cc(OC)c1O [ETOPOSIDE] | – | – | – | – | – | – | 12.6 | > 100 | > 100 | 19.9 | – | > 100 | 31.6 | > 100 | > 100 | 0.63 | 3.98 | 79.4
17 | CN(Cc1cnc2nc(N)nc(N)c2n1)c1ccc(C(=O)N[C@@H](CCC(=O)O)C(=O)O)cc1 [METHOTREXATE] | – | – | – | – | – | – | 0.03 | > 100 | > 100 | 0.06 | – | > 100 | 0.04 | > 100 | 0.03 | 0.1 | > 100 | > 100
18 | CC(=O)O[C@H]1C(=O)[C@@]2(C)[C@H]([C@H](OC(=O)c3ccccc3)[C@]3(O)C[C@H](OC(=O)[C@H](O)[C@@H](NC(=O)c4ccccc4)c4ccccc4)C(C)=C1C3(C)C)[C@]1(OC(C)=O)CO[C@@H]1C[C@@H]2O [PACLITAXEL] | – | – | – | – | – | – | 0.004 | 15.8 | > 100 | 0.003 | – | > 100 | 0.003 | 79.4 | 79.4 | 0.004 | 12.6 | > 100
